# High-throughput results as filed in PubChem.
# Sampled rows, rich in hits. Any-hit rate of the full collection: about 4.5%.
# Mdm2 ligase inh: MDM2-luciferase reporter signal enhancers, primary screen, MDM2 E3 ligase inhibitor project, cell-based, luminescence, 1536-well; signal enhancement, % at 5 µM; hit rate 0.11% among 210,000; cell-based MDM2 ubiquitination luciferase reporter, 2 h; 0 = plate control, 100 = twice control, blank-subtracted; E3 ubiquitin-protein ligase Mdm2 (Homo sapiens), Q00987; AID 1230, 2008;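 active means signal enhancement of 30% or more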;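 further: luminescence tracks abundance of the self-degrading MDM2-luciferase fusion protein; higher signal means inhibition of MDM2 E3 ligase activity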
# Target sequence (Q00987 whole entry, looked up, the tested form may be a part): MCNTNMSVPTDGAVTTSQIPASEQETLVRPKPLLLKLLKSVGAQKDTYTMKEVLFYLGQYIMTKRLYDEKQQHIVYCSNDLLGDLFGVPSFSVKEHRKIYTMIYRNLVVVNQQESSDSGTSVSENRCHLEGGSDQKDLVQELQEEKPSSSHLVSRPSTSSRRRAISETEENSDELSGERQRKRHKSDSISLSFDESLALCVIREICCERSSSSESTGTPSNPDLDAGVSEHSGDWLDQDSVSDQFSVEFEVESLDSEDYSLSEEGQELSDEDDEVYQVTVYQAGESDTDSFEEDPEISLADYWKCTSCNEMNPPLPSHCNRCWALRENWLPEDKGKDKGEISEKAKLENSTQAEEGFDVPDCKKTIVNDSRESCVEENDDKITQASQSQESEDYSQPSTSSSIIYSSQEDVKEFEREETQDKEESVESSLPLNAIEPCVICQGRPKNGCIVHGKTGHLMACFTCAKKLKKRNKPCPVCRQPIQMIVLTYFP
#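 test system = mammalian cells stably expressing self-ubiquitinating, self-degrading MDM2 E3–luciferase fusion | quantity = 2000 cells/well | incubation = cell settling 4 h, compound treatment 2 h, both 37 °C | signal = luminescence with SteadyLite reagent, 15 min at room temperature | evaluation = % enhancement relative to plate controls after blank subtraction | benchmarks = plate controls and plate blanks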
# STAT1 act: STAT1 signaling activators, primary screen, cell-based, HTS, luciferase reporter. NIH 3T3 STAT1-luciferase reporter, IFN-gamma, luminescence; 100% = IFN-gamma alone, no compound. hit rate 2.6% among 200,000. AID 932, 2007. activation (% of control), % at 5.5 µM;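 active means activation above the screen-wide mean activation plus 3 SD, cut at about 130% in these data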;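 further: raw ratio to IFN-gamma control signal so 100% means no change and 0% no light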
# PERK inhibitor: block of dimerizer-induced PERK translation repression, primary screen, PERK inhibitor project, CHO PERK-DD cells, SEAP luminescence, HTS. Eukaryotic translation initiation factor 2-alpha kinase 3 (Homo sapiens), Q9NZJ5. CHO PERK-DD fusion, SEAP luminescence translation reporter. hit rate 0.17% among 220,000. AID 1416, 2008. inhibition, % at 5.6 µM;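 active means inhibition above the mean inhibition of all tested compounds plus 3 SD, set separately per screening campaign, cut at about 2.9% in these data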;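 further: PERK kinase domain activated by AP20187 dimerizer at 100 nM; 0% = DMSO with dimerizer and 100% = rapamycin at 8.4 µM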
# APP 5'UTR act: activators of APP 5'UTR luciferase reporter, primary screen, SH-SY5Y cells. SH-SY5Y APP 5'UTR luciferase reporter, luminescence; zero percent = DMSO vehicle wells. activation, % at 2 µM. hit rate 1% among 190,000;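 active means activation above a set limit, based on mean plus 3 SD of controls, cut at about 140% in these data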
# NF-kB expr up: activators of NF-kB expression in neurons, primary screen, cell-based, HTS; human neuronal cells, NF-kB reporter expression; stronger effect = higher value; fold change at 12.5 µM; hit rate 1.6% among 190,000; in the data active means fold change above about 3.3
# AHR activator: AHR activators, primary screen, cell-based, luminescence, luciferase reporter, human | hit rate 2.5% among 320,000 | AHR-responsive luciferase reporter cells | Aryl hydrocarbon receptor (Homo sapiens), P35869 | activation, % at 5 µM; in the data active means activation above about 47%;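 further: 0% = vehicle wells and 100% = reference agonist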
# An asterisk follows results filed as active; nt = not tested or not shown.
SMILES,Mdm2 ligase inh,STAT1 act,PERK inhibitor,APP 5'UTR act,NF-kB expr up,AHR activator
Cc1ccc(Nc2nc(C)cs2)cc1,-7,130*,1,199*,0.94,6
COc1ccc(OCc2cccc(C(=O)Nn3cc([N+](=O)[O-])cn3)c2)cc1,-19,21,1,25,7.4*,-12
O=C(NCc1cccs1)c1cc(-c2cccs2)on1,-5,138*,2,76,2.3,-3
COc1cccc(CNc2cnc3ccccc3c2)c1O,-47,95,0,93,7.6*,10
Cc1cc(C(=O)COC(=O)c2ccccc2O)c(C)n1CC1CCCO1 (stereo not drawn),nt,nt,nt,nt,nt,-1
O=C(Nc1nncs1)c1ccc2c(c1)OCO2,nt,nt,nt,nt,nt,65*
NNc1cc([N+](=O)[O-])cc2c1C(=O)N(Cc1ccccc1)S2=O (stereo not drawn),-2,96,0,8,1,0
c1ccc(-[n+]2nc(Nc3cccc4ccccc34)sc2-c2c3ccccc3cc3ccccc23)cc1,nt,nt,nt,nt,nt,62*
Cc1cc(C)nc(SCc2nc3ncccn3c2Br)n1,-10,103,0,1,1.1,25
Brc1c(CSc2nc3ccccc3o2)nc2ncccn12,-13,134*,2,37,2.5,16
CCCCCC(=O)Nc1nc2ccccc2[nH]1,-7,129*,0,68,2.7,19
CCCc1c(C(=O)N/N=C/c2cccnc2)nnn1-c1nonc1N,nt,nt,nt,nt,nt,21
COc1cccc(NC(=O)COC(=O)c2ccccc2C(=O)N(C)c2ccccc2)c1,nt,nt,nt,nt,nt,1
Cc1ccc(Nc2nc3ccccc3o2)cc1F,-17,133*,1,136*,2.6,24
FC(F)(F)c1cc(-c2cccs2)nc(-n2cc(Br)cn2)n1,-13,96,0,nt,0.93,50*
CCc1ccc(N2CC(C(=O)OCC(=O)c3c(N)n(CC(C)C)c(=O)n(C)c3=O)CC2=O)cc1 (stereo not drawn),nt,nt,nt,nt,nt,0
COc1cc(S(=O)(=O)N2CCN(C(=O)c3ccco3)CC2)ccc1Cl,nt,nt,nt,nt,nt,-1
CC1CC(C)CN(C(=O)CN2C(=O)NC(c3ccccc3)(c3ccccc3)C2=O)C1 (stereo not drawn),nt,nt,nt,nt,nt,1
CC(C)(C)CC(=O)N1CCN(Cc2ccc3c(c2)OCO3)CC1,nt,nt,nt,nt,nt,1
CC(C)(C)c1ccc(C(=O)Oc2ccccc2CCC(=O)O)cc1,-12,nt,3.4*,nt,nt,-1
COc1ccc(C(=O)NCC(=O)OCC(=O)c2c(C)[nH]c3ccccc23)cc1OC,nt,nt,nt,nt,nt,12
CCCNC(=O)COC(=O)c1n[nH]c2ccccc12,-7,104,1,0,1.2,4
CCOc1ccc(/C=N/NC(=O)c2ccccc2Cl)cc1CN1CC2CC(C1)c1cccc(=O)n1C2 (stereo not drawn),nt,nt,nt,nt,nt,8
COC(=O)C1=C(C(=O)OC)[C@@H]2N(Cc3ccccc3)c3ccccc3[C@@]23C[C@@H](C(=O)OC)N=C3N1,3,nt,nt,nt,nt,1
O=C(/C=C/c1ccc2c(c1)OCO2)N1CCOCC1,-23,114,1,12,1.5,55*
SMILES,Mdm2 ligase inh,STAT1 act,PERK inhibitor,APP 5'UTR act,NF-kB expr up,AHR activator
O=C(CN1C(=O)c2ccccc2S1(=O)=O)c1ccccc1,-43,44,1,-3,0.15,-8
O=C(CCCN1C(=O)/C(=C/c2cccc(Br)c2)SC1=S)Nc1cccnc1,-5,92,0,-3,3.4*,-3
CC(=O)Nc1cc(NC(C)=O)cc(-c2nc3ccccc3[nH]2)c1,11,100,1,-28,1.2,24
COc1ccc2cc(/C(C)=N/NC(=O)C3CC3)ccc2c1,-12,147*,1,67,2.4,15
CCOC(=O)c1c(CN(C)C)n(C)c2ccc(OC(C)=O)cc12,-19,104,0,-1,1.4,2
COc1ccccc1/C=N\NC(=O)c1ccc(COc2ccc(C)c(C)c2)o1,nt,nt,nt,nt,nt,49*
Cc1cc(NCCCn2ccnc2)n2nc(C)c(-c3ccccc3)c2n1,-4,123,-1,48,1.6,112*
COc1ccc(NC(=O)CSc2nnc3ccc(-c4ccccn4)nn23)cc1OC,nt,nt,nt,nt,nt,-2
COc1ccc2[nH]c(-c3ccc(C)cc3)cc(=O)c2c1,nt,124,1,109,4.2*,42
CC(=O)c1cccc(NC(=O)c2csc3c2CCCCC3)c1,-18,116,0,-20,1.1,24
Cc1occc1C(=O)N/N=C/c1ccc(-c2ccccc2)cc1,nt,nt,nt,nt,nt,7
Cc1ccc(Nc2nc(-c3cccnc3)cs2)cc1C,nt,nt,nt,nt,nt,54*
c1ccc2c(c1)OCC(c1nnc3sc(-c4ccc5c(c4)OCO5)nn13)O2 (stereo not drawn),-11,101,1,10,1.5,48*
O=C(Cn1cccn1)N1CCCC(N2CCN(c3ccccc3F)CC2)C1 (stereo not drawn),nt,nt,nt,nt,nt,1
CCCOc1ccccc1NC(=O)c1ccc([N+](=O)[O-])cc1,-10,95,0,11,1.3,64*
Cc1ccc(C(=O)NN2C(=O)/C(=C/c3cccn3C)SC2=S)cc1,30*,93,0,-12,1.6,-2
CCOC(=O)c1nn(-c2ccc(C)cc2)cc1O,-5,108,-1,137*,4.1*,1
CN(/N=C/c1ccc([N+](=O)[O-])o1)c1ccccc1,-25,135*,0,20,1.6,-6
O=C(Nc1ccc(Br)cc1)c1cccc(S(=O)(=O)Nc2ccccn2)c1,nt,nt,nt,nt,nt,61*
COc1ccc(N=Nc2[nH]c3ccc(C)cc3c2O)cc1,13,114,1,19,1.2,69*
C=CCNc1nc(N)c(C(=C(C#N)C#N)c2ccc(Br)cc2)s1,1,104,1,nt,1.1,57*
O=C(CC1NCCNC1=O)Nc1cccc([N+](=O)[O-])c1 (stereo not drawn),-7,102,2,-17,1.3,3
Cc1cc(C)c2ccc3c(C)c(C)nc3c2[nH]1,4,77,0,3,1,68*
Cc1oc(-c2ccc3c(c2)OCCO3)cc1C(=O)O,-56,93,-1,25,2.5,-10
Fc1ccc(-n2nnc(-c3cccnc3)n2)cc1,nt,149*,1,24,2.1,12
CC(=O)NS(=O)(=O)c1ccc(NC(=O)c2ccccn2)cc1,1,99,0,-9,1.2,1
Cc1cc(C(=O)N/N=C\c2cc(C(C)(C)C)ccc2O)n[nH]1,nt,nt,nt,nt,nt,53*
Cc1ccc(NC(=O)CSCc2ccco2)cc1,-21,129*,1,32,2,1
Cc1occc1C(=O)N/N=C/c1ccc2c(c1)OCO2,nt,nt,1,nt,nt,40
